From ChEMBL document CHEMBL1126191, “New antiinflammatory agents. 2. 5-Phenyl-3H-imidazo[4,5-c][1,8]naphthyridin-4(5H)-ones: a new class of nonsteroidal antiinflammatory agents with potent activity like glucocorticoids” (J Med Chem, 1992)

Assays:
[1] = system: Mus musculus; test: Acute lethal toxicity (peroral administration), determined by observing the mortality for 7 days after the administration in mouse; type: organism-based; conditions: in vivo, po, 168 h
Procedure, shortened: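 Male dd mice of 20-25 g, three per group, given compound by mouth once. Mortality followed for 7 days, and the minimum lethal dose (MLD) was recorded in mg/kg po.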

[2] = system: Rattus norvegicus; test: Antiinflammatory effect in rat paw edema model following 50 mg/kg p.o. administration.; type: functional; conditions: route oral
[3] = system: Rattus norvegicus; test: Antiinflammatory effect (oral administration) on rat paw edema model (reversed passive Arthus reaction-induced paw edema) at 10 mg/kg; type: functional
Procedure, shortened: (§1)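 Reversed passive Arthus: male Wistar rats (~150 g, n=5) were dosed orally with compound in 5% arabic gum. Paw volume was measured by plethysmograph before dosing and 2 h after antigen. % inhibition was calculated vs controls, and ED50 came from log-dose linear regression.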

[4] = system: Rattus norvegicus; test: Antiinflammatory effect (oral administration), on zymosan-induced rat paw edema at 25 mg/kg; type: functional
Procedure, shortened: (§2)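 Oral dosing in 5% arabic gum suspension to male Wistar rats (~150 g, n=5) 1 h before subplantar injection of 1% zymosan in saline into the hind paw. Paw volume was read by plethysmograph before dosing and 4 h after zymosan.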

[5] = system: Rattus norvegicus; test: Antiinflammatory effect (oral administration), on rat reversed passive Arthus reaction-induced paw edema at 5 mg/kg; type: functional; procedure, shortened: as §1
[6] = system: Rattus norvegicus; test: Antiinflammatory effect (oral administration) on rat paw edema model (carrageenan-induced paw edema) at 50 mg/kg; type: functional
[7] = system: Rattus norvegicus; test: Antiinflammatory effect (oral administration) on rat paw edema model (reversed passive Arthus reaction-induced paw edema) at 5 mg/kg; type: functional; procedure, shortened: as §1
[8] = system: Rattus norvegicus; test: Antiinflammatory effect (oral administration) on rat paw edema model (zymosan-induced paw edema) at 50 mg/kg; type: functional; procedure, shortened: as §2
[9] = system: Rattus norvegicus; test: Dose of the compound (oral administration) showing antiinflammatory effect on rat paw edema model (carrageenan-induced paw edema, CPE); type: functional
[10] = system: Rattus norvegicus; test: Oral dose required for antiinflammatory effect on zymosan induced rat paw edema.; type: functional; procedure, shortened: as §2
[11] = system: Rattus norvegicus; test: Antiinflammatory effect of the compound(oral administration) on rat paw edema model(carrageenan-induced paw edema) at 50 mg/kg; type: functional
[12] = system: Rattus norvegicus; test: Dose of the compound (oral administration) showing antiinflammatory effect on rat paw edema model (reversed passive Arthus reaction-induced paw edema, RPAR); type: functional; procedure, shortened: as §1
[13] = system: Rattus norvegicus; test: Antiinflammatory effect of the compound (oral administration) on rat paw edema model (reversed passive Arthus reaction-induced paw edema, RPAR); type: functional; procedure, shortened: as §1
[14] = system: Rattus norvegicus; test: Antiinflammatory effect of the compound(oral administration) on rat paw edema model(zymosan-induced paw edema) at 50 mg/kg; type: functional; procedure, shortened: as §2
[15] = system: Rattus norvegicus; test: Antiinflammatory effect (oral administration) on rat paw edema model (reversed passive Arthus reaction-induced paw edema) at 100 mg/kg; type: functional; procedure, shortened: as §1

| Structure (SMILES) | MLD [1] [mg/kg] | inhibition in vivo at 50 mg/kg [2] [%] | inhibition in vivo at 25 mg/kg [4] [%] | inhibition in vivo at 5 mg/kg [5] [%] | ED40 [9] [mg/kg] | ED40 [10] [mg/kg] | inhibition in vivo at 50 mg/kg [11] [%] | ED50 [12] [mg/kg] | further results |
| --- | --- | --- | --- | --- | --- | --- | --- | --- | --- |
| O=c1c2c(ncn2CCc2ccccc2)c2cccnc2n1-c1ccccc1 | > 300 | 2.2 | 25.7 | – | – | – | – | – | inhibition in vivo at 10 mg/kg [3]: 5.6% |
| O=c1c2c(ncn2Cc2ccccc2Cl)c2cccnc2n1-c1ccccc1 | – | 14.9 | 27.3 | 20.8 | – | – | – | – | – |
| CCN(CC)CCCn1cnc2c3cccnc3n(-c3ccccc3)c(=O)c21 | – | 7.2 | 17.4 | 11.1 | – | – | – | – | – |
| O=c1c2c(nc(-c3ccccc3)n2Cc2ccccc2)c2cccnc2n1-c1ccccc1 | – | – | – | – | – | – | – | – | inhibition in vivo at 50 mg/kg [6]: 0%; inhibition in vivo at 5 mg/kg [7]: 1.2%; inhibition in vivo at 50 mg/kg [8]: -4% |
| O=c1c2c(ncn2Cc2ccccc2)c2cccnc2n1-c1ccccc1 | > 300 | – | 68.3 | 79.7 | 5.3 | 0.37 | 63 | 0.47 | – |
| O=c1c2c(ncn2CCCN2CCOCC2)c2cccnc2n1-c1ccccc1 | – | – | 22.4 | -3.5 | – | – | 9.7 | – | – |
| CCn1cnc2c3cccnc3n(-c3ccccc3)c(=O)c21 | 100 | – | 77.5 | – | 13.9 | 1.6 | 58.2 | 1.9 | inhibition in vivo at 10 mg/kg [3]: 86.9% |
| Cn1cnc2c3cccnc3n(-c3ccccc3)c(=O)c21 | 100 | – | – | 45 | – | – | 40 | – | – |
| O=c1c2c(ncn2Cc2ccc(Cl)cc2)c2cccnc2n1-c1ccccc1 | > 300 | 21.3 | 42.8 | 15.1 | – | 20.3 | – | – | – |
| CC(C)n1cnc2c3cccnc3n(-c3ccccc3)c(=O)c21 | 200 | 43.1 | 62.4 | 13.3 | – | 12.7 | – | – | – |
| O=c1c2ncn(Cc3ccccc3)c2c2cccnc2n1-c1ccccc1 | > 300 | – | 4.7 | 1.5 | – | – | – | – | – |
| CC(c1ccccc1)n1cnc2c3cccnc3n(-c3ccccc3)c(=O)c21 (centres undefined) | > 300 | 3.5 | 1.6 | 14.9 | – | – | – | – | – |
| CC(C)Cn1cnc2c3cccnc3n(-c3ccccc3)c(=O)c21 | 300 | – | 69.7 | 61.8 | 9.1 | 0.19 | 57.4 | 0.97 | – |
| O=c1c2c(ncn2CCCO)c2cccnc2n1-c1ccccc1 | > 300 | – | 58.1 | 41.3 | 33.5 | 4.8 | 42.6 | 3.7 | – |
| CC(=O)OCCn1cnc2c3cccnc3n(-c3ccccc3)c(=O)c21 | > 300 | – | 41.6 | – | 40.3 | 19.4 | 42.2 | – | inhibition in vivo at 10 mg/kg [3]: 11.8% |
| O=C(O)Cn1cnc2c3cccnc3n(-c3ccccc3)c(=O)c21 | – | 10.8 | 5.1 | 3.3 | – | – | – | – | – |
| CCCCCCn1cnc2c3cccnc3n(-c3ccccc3)c(=O)c21 | > 300 | – | 33.5 | 51.1 | – | – | 35.2 | 4.9 | – |
| CC(C)n1cnc2c(=O)n(-c3ccccc3)c3ncccc3c21 | > 300 | – | – | 32 | – | – | – | – | – |
| C=CCn1cnc2c3cccnc3n(-c3ccccc3)c(=O)c21 | > 300 | – | 67.3 | 22.7 | 21.9 | 2.7 | 67.8 | – | – |
| Oc1c2ncnc-2c2cccnc2n1-c1ccccc1 | > 300 | – | – | 15.4 | – | – | – | – | – |
| Cc1ccc(C)c(Cn2cnc3c4cccnc4n(-c4ccccc4)c(=O)c32)c1 | – | 1.2 | 10.1 | -3.5 | – | – | – | – | – |

| Structure (SMILES) | MLD [1] [mg/kg] | inhibition in vivo at 50 mg/kg [2] [%] | inhibition in vivo at 25 mg/kg [4] [%] | inhibition in vivo at 5 mg/kg [5] [%] | ED40 [9] [mg/kg] | ED40 [10] [mg/kg] | inhibition in vivo at 50 mg/kg [11] [%] | ED50 [12] [mg/kg] | further results |
| --- | --- | --- | --- | --- | --- | --- | --- | --- | --- |
| CCCn1cnc2c3cccnc3n(-c3ccccc3)c(=O)c21 | 200 | – | 61.2 | – | 15.9 | 1.3 | 57.3 | 2 | Inhibition [13]: 74.4% |
| Cc1cccc(Cn2cnc3c4cccnc4n(-c4ccccc4)c(=O)c32)c1 | – | – | 33.3 | – | – | – | 18.4 | – | inhibition in vivo at 10 mg/kg [3]: 33.5% |
| CCOCCn1cnc2c3cccnc3n(-c3ccccc3)c(=O)c21 | > 300 | – | 57.4 | 50.3 | 15.5 | 6 | 56.7 | 3.2 | – |
| O=c1c2c(ncn2C/C=C/c2ccccc2)c2cccnc2n1-c1ccccc1 | > 300 | 26.3 | 34.2 | 17.5 | – | – | – | – | – |
| COc1ccc(Cn2cnc3c4cccnc4n(-c4ccccc4)c(=O)c32)cc1 | > 300 | 37.8 | 66.9 | 59.2 | – | 0.93 | – | 2.3 | – |
| CC(=O)Cn1cnc2c3cccnc3n(-c3ccccc3)c(=O)c21 | > 200 | – | 53.7 | 57.7 | 40 | 3.9 | 41.3 | 4.5 | – |
| CCn1cnc2c(=O)n(-c3ccccc3)c3ncccc3c21 | > 300 | – | 13.5 | 3.5 | – | – | – | – | – |
| CCOC(=O)Cn1cnc2c3cccnc3n(-c3ccccc3)c(=O)c21 | – | – | 5 | 9.9 | – | – | 23.1 | – | – |
| CC(O)Cn1cnc2c3cccnc3n(-c3ccccc3)c(=O)c21 (centres undefined) | 300 | – | 74.7 | 61.8 | 7.8 | 4.5 | 48 | 1.9 | – |
| O=c1c2c(ncn2Cc2cccc(Br)c2)c2cccnc2n1-c1ccccc1 | – | 26.9 | – | – | – | – | – | – | inhibition in vivo at 10 mg/kg [3]: 17.2% |
| O=c1c2c(ncn2Cc2cccc([N+](=O)[O-])c2)c2cccnc2n1-c1ccccc1 | – | 33.1 | 35.7 | 43.9 | – | – | – | – | – |
| O=c1c2c(ncn2Cc2ccc([N+](=O)[O-])cc2)c2cccnc2n1-c1ccccc1 | > 300 | 35.9 | 45.6 | 22.2 | – | 3.5 | – | – | – |
| O=c1c2c(ncn2CC2CCCCC2)c2cccnc2n1-c1ccccc1 | > 300 | 34.7 | 49.8 | – | – | 11.8 | – | 5.7 | inhibition in vivo at 10 mg/kg [3]: 62.9% |
| COC(=O)c1ccc(Cn2cnc3c4cccnc4n(-c4ccccc4)c(=O)c32)cc1 | – | – | – | 9.2 | – | – | 8.7 | – | inhibition in vivo at 50 mg/kg [14]: 9.9% |
| CCCCn1cnc2c3cccnc3n(-c3ccccc3)c(=O)c21 | 300 | – | 55.5 | 49.9 | 15.4 | 2.1 | 45.8 | 4.8 | – |
| Cc1nc2c3cccnc3n(-c3ccccc3)c(=O)c2n1Cc1ccccc1 | – | – | 19.2 | 6.5 | – | – | 4.7 | – | – |
| Cc1ccc(Cn2cnc3c4cccnc4n(-c4ccccc4)c(=O)c32)cc1 | > 300 | 39.2 | 56.2 | 67.4 | – | 3.5 | – | 1.9 | – |
| COc1cccc(Cn2cnc3c4cccnc4n(-c4ccccc4)c(=O)c32)c1 | – | 13 | 43.5 | – | – | – | – | – | inhibition in vivo at 10 mg/kg [3]: 24% |
| C[C@]12C=CC(=O)C=C1CC[C@@H]1[C@@H]2[C@@H](O)C[C@@]2(C)[C@H]1CC[C@]2(O)C(=O)CO [PREDNISOLONE] | > 300 | – | – | – | 4.7 | 1.2 | – | 74.2 | – |
| NC(=O)N1C(=O)/C(=C(\O)c2cccs2)c2cc(Cl)ccc21 [TENIDAP] | > 300 | – | – | – | 14.8 | 41.2 | – | – | inhibition in vivo at 100 mg/kg [15]: 4.8% |
